From PubChem
This is a sample that favours compounds with a hit; in the whole collection about 12% have one here.
KCC2 mod: KCC2 cotransporter modulators, thallium flux, primary screen, cell-based, HEK293 KCC2, FluoZin-2 fluorescence, MLSMR; Solute carrier family 12 member 5 (Homo sapiens), Q9H2X9; KCC2 cells, thallium flux FluoZin-2 fluorescence; B-score of Tl+ flux slope (higher = more flux/activation; lower = inhibition) at 10 µM; 190,000 tested, 2.2% active;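 active = thallium flux slope and its plate-corrected score both differing from the plate sample mean at a set confidence after two filtering rounds, in either direction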;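 note: slope of fluorescence scaled to starting intensity during 10 to 20 s after thallium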
ROMK mod: ROMK potassium channel modulators, primary screen, cell-based, thallium flux, MLSMR library. Tet-inducible ROMK, thallium flux fluorescence; actives lie on both sides. B-score at 10 µM. 130,000 tested, 2% active;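 active = signal ratio slope over the read window, or its plate-corrected B-score, at least 3 SD from the plate mean, either direction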;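 note: B-score of the F/F0 ratio slope over 7 to 12 s after thallium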
Target sequence (P48048 whole entry, looked up): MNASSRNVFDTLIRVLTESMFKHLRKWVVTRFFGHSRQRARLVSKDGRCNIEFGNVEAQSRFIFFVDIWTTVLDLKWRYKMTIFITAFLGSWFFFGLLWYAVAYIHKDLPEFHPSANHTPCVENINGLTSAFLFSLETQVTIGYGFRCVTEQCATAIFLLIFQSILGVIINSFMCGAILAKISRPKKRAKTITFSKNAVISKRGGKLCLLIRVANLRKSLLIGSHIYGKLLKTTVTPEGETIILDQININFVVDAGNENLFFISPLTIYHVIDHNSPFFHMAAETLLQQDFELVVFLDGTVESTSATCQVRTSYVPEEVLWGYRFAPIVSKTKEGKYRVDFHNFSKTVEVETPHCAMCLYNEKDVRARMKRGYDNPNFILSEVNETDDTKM
Lmaj promast: Leishmania major promastigote growth inhibition, primary screen. AID 1063, 2008. 200,000 tested, 9% active. Leishmania major promastigotes, resazurin fluorescence viability. inhibition, % at 10 µM; in the data active = inhibition above about 50%;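 note: promastigotes grown with compound for 44 hours at 28 °C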
WT yeast gro inh: growth inhibition of WT strain, primary screen, mitochondrial fusion inhibitor project, WT and mutant strains, chemical genetic; mitochondrial fusion phenotypic screen; 190,000 tested, 2.1% active; inhibition, % at 10 µM; in the data active = inhibition above about 58%; tested in S. cerevisiae
Diaphorase act: compounds boosting diaphorase resazurin reduction – biochemical, uHTS, resorufin fluorescence, counter-screen for diaphorase-coupled primary assays, primary screen | Diaphorase/resazurin coupled assay, 16 min; hits give high values; 1 = vehicle wells, 0 = NADH-free wells | 190,000 tested, 0.005% active | AID 1229, 2008 | activation factor at 20 µM;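 active = diaphorase activity raised at least twofold by the compound at 20 µM; inactive = activation factor below 2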
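Test system: Clostridium kluyveri diaphorase, purified enzyme. Buffer or medium: 50 mM HEPES pH 7.4 buffer plus MgCl2 and Tween 20. Also added: 0.114 mM NADH and 0.1 mM resazurin, final amounts. Dosing: compound 20 µM once, DMSO 1%. Schedule: 16 min enzyme reaction, ambient temperature. Detection: fluorescence of resorufin, 544 nm excitation, 590 nm emission.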
Diaphorase inh: diaphorase inhibitors and chemical oxidizers, primary screen, counter-screen for diaphorase-coupled primary assays, biochemical, uHTS, resorufin fluorescence | 190,000 tested, 0.69% active | AID 1217, 2008 | diaphorase resazurin-to-resorufin fluorescence, NADH, 16 min; bacterial (C. kluyveri) enzyme, not human | inhibition, % at 20 µM;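 active = primary screen inhibition at 20 µM above a set limit, cut at about 50% in these data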
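Detection: fluorescence of resorufin formed from resazurin, Ex 544/Em 590 nm; test system: Clostridium kluyveri diaphorase enzyme; amount: 0.14 U/mL diaphorase, enzyme working solution; times: 16-min room-temperature incubation before reading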
Of the large screens only hits and unclear results are named; the others gave an inactive call.

CCN(CC)S(=O)(=O)c1ccc(OC)c(NC(=O)c2cccc(C)c2[N+](=O)[O-])c1	none
CCc1ccc(N2C(=O)CN(Cc3sccc3C)C2=S)cc1	none
CCCCCOc1ccc(CSCCNC(=S)Nc2ccccc2)cc1	Lmaj promast 53, WT yeast gro inh 68
Cc1cc(C(=O)CCl)c(C)n1-c1cccc(S(=O)(=O)N2CCOCC2)c1	Lmaj promast 101
Cc1[nH]c(=O)c(C#N)c(C)c1Cc1ccc(Cl)cc1Cl	none
CC[C@H](C)[C@@H](C(=O)N1CCNCC1)n1cc([C@@H](N)CO)nn1	none (no result: ROMK mod)
NC(=O)N/N=C/c1cn(CC(=O)Nc2ccc(F)cc2)c2ccccc12	none (no result: Lmaj promast, WT yeast gro inh, Diaphorase act, Diaphorase inh)
CC(C)CC(c1nnnn1Cc1ccccc1)N1CCN(C(=O)c2ccco2)CC1 (stereo not given)	Lmaj promast 65 (no result: KCC2 mod)
O=C(CCN1CCCCC1)N/N=C/c1c[nH]c2ccccc12	none (no result: Lmaj promast, WT yeast gro inh, Diaphorase act, Diaphorase inh)
CCOC(=O)c1ccc(NC(=O)C2CCN(S(=O)(=O)CC)CC2)cc1	none (no result: ROMK mod)
CCCCNCCOCCOc1ccc(C)cc1Br	Lmaj promast 98
O=C(Nc1ccc(C(O)(C(F)(F)F)C(F)(F)F)cc1)c1ccc(Cl)c([N+](=O)[O-])c1	Lmaj promast 53, WT yeast gro inh 74
CCOc1ccc(/C=C2\SC(=S)N(C(C(=O)O)c3ccccc3)C2=O)cc1OC (stereo not given)	none (no result: ROMK mod, Lmaj promast, WT yeast gro inh, Diaphorase act, Diaphorase inh)
CN1CCN(S(=O)(=O)Cc2ccc(Cl)cc2)CC1	none (no result: ROMK mod, Lmaj promast, WT yeast gro inh, Diaphorase act, Diaphorase inh)
CCOC(=O)C1CCN(Cc2cc(=O)n3c(-c4ccccc4)csc3n2)CC1	Lmaj promast 88
COC(=O)[C@@]1(Cc2ccc(OC)cc2)[C@H]2c3cc(C(=O)N(C)C)n(C[C@H](O)CO)c3C[C@H]2CN1C(=O)c1ccccc1	none
Cc1ccccc1OCC(=O)NCCN(C)C	none (no result: ROMK mod)
CC1(c2ccc(OCC#N)cc2)C=C(c2ccc(OCC#N)cc2)n2nc(C(F)(F)F)nc2N1 (stereo not given)	Lmaj promast 97 (no result: ROMK mod)
O=C(Nc1ccc2c(c1)OCO2)c1cc(C2CC2)on1	Lmaj promast 52 (no result: ROMK mod)
C/C(=N\NC(=O)CCc1c(C)n[nH]c1C)c1ccc([N+](=O)[O-])cc1	none (no result: ROMK mod, Lmaj promast, WT yeast gro inh, Diaphorase act, Diaphorase inh)
Cc1cc2cc(CCNC(=O)C(=O)c3c[nH]c4ccccc34)c(=O)[nH]c2cc1C	Diaphorase inh 70.0
CCOc1ccc2nc(SCC(=O)Nc3ccc4c(c3)OCCO4)[nH]c2c1	Lmaj promast 96.8 (no result: ROMK mod, WT yeast gro inh)
Cc1cc(N)n2ncc(-c3ccc(Cl)cc3)c2n1	Lmaj promast 55 (no result: ROMK mod)
CCCCC1CCC(C(=O)NCc2ccc3c(c2)OCO3)CC1 (stereo not given)	none
CC(=O)Nc1cccc2ncccc12	none
O=C(Nc1nc2ccccc2s1)c1ccc2c(c1)S(=O)(=O)c1ccccc1C2=O	none
COC(=O)C1=C(NC(=O)COc2ccc(Cl)cc2Cl)CCS1	none
COc1ccccc1/C=C/C(=C1/C(=O)N(c2ccccc2)N=C1C)c1ccc(C)cc1	none
O=C(NCCc1ccccc1)C(c1cccs1)N(C(=O)CCl)c1ccc(Cl)cc1 (stereo not given)	Lmaj promast 101
CC(C)Oc1ccc(C(=O)NC2(C(F)(F)F)N=C3SCCN3C2=O)cc1 (stereo not given)	none
Cc1ccc(S(=O)(=O)Nc2cnc3ccccc3c2)cc1	none
COc1ccc(CCN=C(NS(=O)(=O)c2ccc(Cl)cc2)c2ccccc2)cc1	Lmaj promast 66, Diaphorase inh 52
O=C(N/N=C/c1cccnc1)C(O)c1ccccc1 (stereo not given)	none (no result: ROMK mod)
Nc1ccccc1-c1nnn(CC(=O)N2CCCc3ccccc32)n1	none (no result: KCC2 mod, ROMK mod)
COc1ccc(C(=O)C2CCCN(Cc3sc(N4CCCC4)nc3Cl)C2)c(OC)c1 (stereo not given)	Lmaj promast 99
COCCCNC(=O)C1CCCN(S(C)(=O)=O)C1 (stereo not given)	none
O=C(CSc1nnc(-c2ccncc2)n1Cc1ccco1)OC1CCCCC1	Lmaj promast 81 (no result: KCC2 mod)
